From PubChem
An excerpt weighted towards active compounds, which were near 1.9% of everything screened.
PP5 inh – PP5 phosphatase inhibitors, primary screen, biochemical, fluorescence; Serine/threonine-protein phosphatase 5 (Homo sapiens), P53041; purified PP5c, OMFP substrate fluorescence; inhibition, % at 6.7 µM; actives 0.18% (n = 320,000); AID 1987, 2009;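 active = inhibition above the campaign's mean inhibition across all tested compounds plus 3 SD, cut at about 9.5% in these data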;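 also: 0% = DMSO only and 100% = 100 µM cantharidin control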
STEP block – STEP phosphatase inhibitors, primary screen, biochemical, fluorescence intensity, uHTS | Tyrosine-protein phosphatase non-receptor type 5 (Homo sapiens), P54829 | recombinant STEP, OMFP fluorogenic substrate | inhibition, % at 20 µM | actives 0.25% (n = 360,000);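 active = inhibition at 20 µM, scaled per plate between control wells, above about 37%, limit read from the data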;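 also: 0% = DMSO with enzyme and substrate and 100% = substrate only without enzyme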
Target sequence (P54829 whole entry, looked up): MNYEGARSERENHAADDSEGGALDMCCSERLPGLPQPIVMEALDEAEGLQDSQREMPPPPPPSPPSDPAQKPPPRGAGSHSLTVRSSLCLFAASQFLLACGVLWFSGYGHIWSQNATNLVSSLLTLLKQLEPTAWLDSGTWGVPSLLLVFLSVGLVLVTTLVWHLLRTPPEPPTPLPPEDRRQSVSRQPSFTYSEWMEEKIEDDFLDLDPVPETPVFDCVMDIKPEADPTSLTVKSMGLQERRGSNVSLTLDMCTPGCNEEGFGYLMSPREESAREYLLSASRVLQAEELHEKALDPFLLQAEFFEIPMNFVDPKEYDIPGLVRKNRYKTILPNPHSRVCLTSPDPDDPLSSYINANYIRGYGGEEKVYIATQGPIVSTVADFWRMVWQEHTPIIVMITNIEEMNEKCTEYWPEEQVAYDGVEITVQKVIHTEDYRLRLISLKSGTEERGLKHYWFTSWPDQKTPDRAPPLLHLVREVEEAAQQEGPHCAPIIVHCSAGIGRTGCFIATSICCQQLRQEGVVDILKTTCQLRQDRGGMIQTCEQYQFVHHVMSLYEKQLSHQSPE
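Also added – OMFP at 25 µM · Test system – STEP tyrosine phosphatase · Technique – FITC-channel fluorescence of OMFP product · Schedule – 20 min at room temperature, dark · Evaluation – control-normalized % inhibition with plate pattern correction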
PP1 inh – PP1-alpha phosphatase inhibitors, primary screen, counter-screen for PP5 inhibitor project, biochemical, fluorescence, OMFP substrate, single point; Serine/threonine-protein phosphatase PP1-alpha catalytic subunit (Homo sapiens), P62136; purified PP1alpha; inhibition, % at 6.7 µM; actives 0.9% (n = 320,000); AID 2235, 2010;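 active = inhibition above the mean inhibition of all tested compounds plus 3 SD, computed separately for each screening campaign, cut at about 15% in these data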
Scp-1 inhibitor – Scp-1 phosphatase inhibitors, primary screen, biochemical, colorimetric, uHTS | Carboxy-terminal domain RNA polymerase II polypeptide A small phosphatase 1 (Homo … | Recombinant Scp1, phosphopeptide, malachite green phosphate absorbance | inhibition, % at 20 µM | actives 0.88% (n = 340,000) | AID 493091, 2011;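 active = inhibition above about 50% at 20 µM, limit read from the data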;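 also: plate controls were DMSO wells with enzyme for no effect and wells lacking enzyme for full effect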
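Test system: SCP-1 phosphatase catalytic domain, residues 76-261 | Compound dosing: One concentration, 20 µM, with 1.0% DMSO | Schedule: 45 min room-temperature reaction, 5 min colour, 30 min stabiliser | Detection: Absorbance at 630 nm | Read-out basis: % inhibition of SCP-1 phosphate liberation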
LMPTP block – LMPTP phosphatase inhibitors, primary screen, biochemical, fluorescence intensity, uHTS | Low molecular weight phosphotyrosine protein phosphatase (Homo sapiens), P24666 | recombinant LMPTP-A, OMFP fluorogenic substrate | inhibition, % at 20 µM | actives 0.22% (n = 360,000) | AID 651560, 2012;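 active = compounds that cut the enzyme signal by at least half of the control window in the single-dose screen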;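 also: plate controls were DMSO wells with enzyme plus substrate for no effect and substrate without enzyme for full effect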
Target sequence (P24666 whole entry, looked up): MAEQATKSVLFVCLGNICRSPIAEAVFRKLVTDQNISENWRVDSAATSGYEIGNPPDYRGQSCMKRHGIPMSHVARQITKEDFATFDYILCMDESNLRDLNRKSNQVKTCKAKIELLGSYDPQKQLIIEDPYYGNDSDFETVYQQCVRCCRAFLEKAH
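Assay system: LMPTP-A phosphatase enzyme | Input: 0.625 nM enzyme | Also added: Fluorogenic phosphatase substrate OMFP at 400 µM final | Compound dosing: One test concentration per compound, 20 µM, with 3% DMSO overall | Schedule: 50 min enzyme reaction at room temperature, protected from light | Signal: Fluorescence intensity | Benchmarks: no-enzyme and uninhibited controls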
PP1 inh confirm – PP1 phosphatase inhibitors, confirmation, biochemical, fluorescence, OMFP substrate, triplicate. purified PP1alpha. AID 2358, 2010. actives 52% (n = 1,900). shares compounds with PP1 inh. inhibition, % at 6.7 µM;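 active = mean PP1 inhibition above a set limit taken from the earlier primary screen, cut at about 15% in these data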
PP5 counter – PP5 phosphatase inhibition by PP1 hits, confirmation, counter-screen for PP1 inhibitor project, biochemical, fluorescence, triplicate; shares compounds with PP1 inh; purified PP5c, OMFP fluorescence; inhibition, % at 6.7 µM; actives 4% (n = 1,900); AID 2360, 2010;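 active = mean PP5 inhibition over triplicate wells above about 9.5% taken from the earlier PP1 screen, limit read from the data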
Scp1 confirm – Scp-1 phosphatase inhibitors, retest, confirmation, biochemical, colorimetric, single concentration | AID 540281, 2011 | recombinant SCP-1 catalytic domain, phosphate release, malachite green absorbance | shares compounds with Scp-1 inhibitor | actives 61% (n = 2,500) | inhibition, % at 20 µM;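 also: plate controls were DMSO with enzyme for no effect and buffer wells lacking enzyme for full effect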
MG interference – colorimetric readout interference by compounds, confirmation, artefact control for Scp-1 inhibitor project, biochemical, single concentration; apparent inhibition (interference), % at 20 µM; 2,500 tested, under 10 active; Colorimetric interference counterscreen, malachite green absorbance 630 nm; shares compounds with Scp-1 inhibitor;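 also: compounds added after enzyme reaction finished so only phosphate colour detection is probed; plate controls were DMSO wells with completed Scp-1 reaction for no effect and substrate wells lacking enzyme for full effect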
Scp1 DSF – Scp-1 binding by thermal shift, confirmation, orthogonal assay for Scp-1 inhibitor project, biophysical, differential scanning fluorimetry | shares compounds with Scp-1 inhibitor | Recombinant SCP1, Sypro Orange thermal shift Tm | thermal shift relative to vanadate control, % at 40 µM | actives 25% (n = 1,500);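 active = substances whose mean melting-temperature shift, as a percentage of the reference inhibitor's shift, reaches about 5.3%, limit read from the data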;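 also: 0% = Tm of DMSO wells and 100% = Tm with sodium orthovanadate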
STEP inh conf – STEP phosphatase inhibitor hit confirmation, biochemical, fluorescence intensity, single concentration. shares compounds with STEP block. recombinant STEP, OMFP fluorogenic substrate. inhibition, % at 20 µM. actives 32% (n = 520). AID 623866, 2012; call rule not given here;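 also: 0% = enzyme with substrate plus DMSO and 100% = substrate without enzyme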
An asterisk follows results filed as active.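 The calls were made as follows, unless noted: active = inhibition of at least 30% at 20 µM; inactive = the rest.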

How did Cc1ccc(NS(=O)(=O)c2ccc3c(c2)NC(=O)CCS3)c(Br)c1 do in these assays?
PP5 inh: 1; STEP block: 0; PP1 inh: 7; Scp-1 inhibitor: -4; LMPTP block: 0

What do the screens show for `Cc1nn(C)cc1CNC(=O)C1C2CCC(C2)C1C(=O)O` (stereo not drawn)?
PP5 inh: 6; PP1 inh: -1

Results for CCC(=O)Nc1cccc(C(=O)Nc2nccs2)c1 ?
PP5 inh: -1; STEP block: -2; PP1 inh: 3; Scp-1 inhibitor: -3; LMPTP block: -1

Results for COc1cc(/C=C2\SC(=S)N(CCCCC(=O)O)C2=O)ccc1OS(=O)(=O)c1ccc(C)cc1 ?
PP5 inh: 1; STEP block: 1; PP1 inh: 31*; Scp-1 inhibitor: 51*; LMPTP block: 8; PP1 inh confirm: 29*; PP5 counter: 3; Scp1 confirm: 48*; MG interference: -25; Scp1 DSF: 15*

How did COc1ccc2nc(COC(=O)c3cccs3)c(C(C)=O)[n+]([O-])c2c1 do in these assays?
PP5 inh: 0; STEP block: -1; PP1 inh: 6; Scp-1 inhibitor: 103*; LMPTP block: 0; Scp1 confirm: 1; MG interference: -16

How did CCCCN1C(=O)NC(NC(=O)C2CC2)(C(F)(F)F)C1=O (stereo not drawn) do in these assays?
PP5 inh: 2; STEP block: 1; PP1 inh: -3; Scp-1 inhibitor: 4; LMPTP block: 1

Results for C=CCNC(=O)c1ccc(Cn2c(=S)[nH]c3cc4c(cc3c2=O)OCO4)cc1 ?
PP5 inh: 5; STEP block: 47*; PP1 inh: 25*; Scp-1 inhibitor: 86*; LMPTP block: 49; PP1 inh confirm: -1; PP5 counter: 0; Scp1 confirm: 58*; MG interference: -18; Scp1 DSF: -22; STEP inh conf: 6

What do the screens show for `CC(C)COc1cccc(C(=O)NC(=S)Nc2cccc(NC(=O)c3ccccc3Cl)c2)c1`?
PP5 inh: 1; STEP block: 2; PP1 inh: -6; Scp-1 inhibitor: -1; LMPTP block: 0

Results for CCc1ccccc1NC(=O)CCS(=O)(=O)c1ccc(OC)cc1 ?
PP5 inh: -2; STEP block: 9; PP1 inh: 37*; Scp-1 inhibitor: 55*; LMPTP block: 0; PP1 inh confirm: -2; PP5 counter: -5; Scp1 confirm: 48*; MG interference: -13; Scp1 DSF: -7

Results for COc1ccc(C2=NN(C(=O)CCCC(=O)O)C(c3cn(-c4ccccc4)nc3-c3ccccc3)C2)cc1 (stereo not drawn) ?
PP5 inh: 1; STEP block: 70*; PP1 inh: 29*; Scp-1 inhibitor: 97*; LMPTP block: 39; PP1 inh confirm: 18*; PP5 counter: -5; Scp1 confirm: 86*; MG interference: -9; Scp1 DSF: -35; STEP inh conf: 14

Results for O=C(COc1ccc(/C=N/NC(=O)c2ccc(O)cc2)cc1)Nc1cccc([N+](=O)[O-])c1 ?
PP5 inh: 0; STEP block: 74*; PP1 inh: 27*; Scp-1 inhibitor: 96*; LMPTP block: 59*; PP1 inh confirm: 26*; PP5 counter: -2; Scp1 confirm: 61*; MG interference: -20; Scp1 DSF: 13*; STEP inh conf: 94*

How did Cc1ccc(S(=O)(=O)NC(=O)Nc2c(C)cccc2C)cc1 do in these assays?
PP5 inh: 1; STEP block: 0; PP1 inh: 0; Scp-1 inhibitor: -6; LMPTP block: -1

Results for Cc1cccc2c1-c1sc(C(=O)Nc3cccnc3)cc1CO2 ?
PP5 inh: 3; STEP block: 1; PP1 inh: 4; Scp-1 inhibitor: -1; LMPTP block: 1

What do the screens show for `O=C(/C=C/c1cn(-c2ccccc2)nc1-c1cccnc1)N1CCCC1`?
STEP block: 0; Scp-1 inhibitor: -3; LMPTP block: -1

How did COc1cc(NC(=O)COC(=O)c2ccc(S(=O)(=O)N3CC(C)CC(C)C3)cc2)c(C)cc1[N+](=O)[O-] (stereo not drawn) do in these assays?
PP5 inh: 5; STEP block: 2; PP1 inh: -1; Scp-1 inhibitor: 67*; LMPTP block: 1; Scp1 confirm: 35*; MG interference: -10; Scp1 DSF: 1

What do the screens show for `CN1CCC(CNC(=O)Nc2ccccc2)(c2ccccc2)CC1`?
PP5 inh: -2; STEP block: -1; PP1 inh: -6; Scp-1 inhibitor: -2; LMPTP block: 0

Results for O=C(O)c1cc(N/N=C/c2cccc3ccccc23)ccc1Cl ?
PP5 inh: 1; STEP block: 0; PP1 inh: -3; Scp-1 inhibitor: -3; LMPTP block: -1
